We go through 13 compounds from publication PMC8848307 (Journal of medicinal chemistry, 2019).

Values joined by “and” are separate entries in the source; they are usually repeats but may differ in a detail not shown here. Equal entries are not always repeated.

Assay [1] has as its target T1, STAT3 protein (Homo sapiens, UniProt P40763). Kind of assay: Western blotting of STAT3 degradation in Molm-16 cells. In kind it is cell-based. To be noted: for degradation of total STAT3 and pSTAT3^Y705 proteins: Molm-16, concentrations up to 10 μM; for times less potent than SD-36 in STAT3 degradation: Molm-16 cells, ratio of DC50. (In western blotting, separated proteins are transferred to a membrane and probed.)

Another assay has as its system Molm-16 cell line. In words: Cell growth assay. In kind it is cell-based. To be noted: Molm-16.
Assay [2] has as its target T1, STAT3 protein. In words: Western blotting of STAT3 degradation in SU-DHL-1 cells. In kind it is cell-based. To be noted: for times less potent than SD-36 in STAT3 degradation: SU-DHL-1 cells, ratio of DC50; for reducing the levels of STAT3 and pSTAT3^Y705 proteins: SU-DHL-1, up to 5 μM.
Assay [3] concerns the target human recombinant STAT3 SH2 protein (Homo sapiens, UniProt P40763). Kind of assay: Fluorescence polarization. The note with it: for times less potent than SI-109 in binding to STAT3: ratio of binding affinities vs SI-109. In kind it is binding. For orientation: In fluorescence polarisation assays a small probe gives low polarisation when free and higher when bound to something large.

In assay [4] the target is STAT3 protein (Mus musculus, UniProt P42227). Kind of assay: Pharmacodynamics in native mouse spleen tissue. In kind it is in vivo. To be noted: single intravenous dose, 25 mg/kg, CD-1 mice. An outline of the steps:
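Female CD-1 mice received a single intravenous dose of test compound or vehicle (10% PEG400 + 90% PBS). Mice were euthanized at set time points and spleens harvested. Native spleen lysates were immunoblotted for STAT3.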

Chain of human recombinant STAT3 SH2 protein (P40763 127-688): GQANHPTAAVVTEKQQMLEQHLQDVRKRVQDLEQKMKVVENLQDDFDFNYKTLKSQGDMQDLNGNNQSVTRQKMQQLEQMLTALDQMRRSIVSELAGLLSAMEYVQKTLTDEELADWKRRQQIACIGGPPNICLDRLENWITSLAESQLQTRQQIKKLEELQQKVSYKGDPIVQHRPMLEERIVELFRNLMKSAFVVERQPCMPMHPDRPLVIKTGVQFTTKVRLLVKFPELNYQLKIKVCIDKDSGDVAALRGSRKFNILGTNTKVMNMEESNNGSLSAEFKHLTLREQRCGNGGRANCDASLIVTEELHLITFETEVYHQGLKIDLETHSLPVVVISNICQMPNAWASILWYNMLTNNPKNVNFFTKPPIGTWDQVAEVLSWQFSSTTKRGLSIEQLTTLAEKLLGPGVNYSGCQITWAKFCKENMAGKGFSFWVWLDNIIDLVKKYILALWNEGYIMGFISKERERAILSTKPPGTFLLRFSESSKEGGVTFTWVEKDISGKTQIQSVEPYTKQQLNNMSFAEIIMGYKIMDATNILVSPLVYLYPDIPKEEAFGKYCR
T1 sequence (P40763 whole entry): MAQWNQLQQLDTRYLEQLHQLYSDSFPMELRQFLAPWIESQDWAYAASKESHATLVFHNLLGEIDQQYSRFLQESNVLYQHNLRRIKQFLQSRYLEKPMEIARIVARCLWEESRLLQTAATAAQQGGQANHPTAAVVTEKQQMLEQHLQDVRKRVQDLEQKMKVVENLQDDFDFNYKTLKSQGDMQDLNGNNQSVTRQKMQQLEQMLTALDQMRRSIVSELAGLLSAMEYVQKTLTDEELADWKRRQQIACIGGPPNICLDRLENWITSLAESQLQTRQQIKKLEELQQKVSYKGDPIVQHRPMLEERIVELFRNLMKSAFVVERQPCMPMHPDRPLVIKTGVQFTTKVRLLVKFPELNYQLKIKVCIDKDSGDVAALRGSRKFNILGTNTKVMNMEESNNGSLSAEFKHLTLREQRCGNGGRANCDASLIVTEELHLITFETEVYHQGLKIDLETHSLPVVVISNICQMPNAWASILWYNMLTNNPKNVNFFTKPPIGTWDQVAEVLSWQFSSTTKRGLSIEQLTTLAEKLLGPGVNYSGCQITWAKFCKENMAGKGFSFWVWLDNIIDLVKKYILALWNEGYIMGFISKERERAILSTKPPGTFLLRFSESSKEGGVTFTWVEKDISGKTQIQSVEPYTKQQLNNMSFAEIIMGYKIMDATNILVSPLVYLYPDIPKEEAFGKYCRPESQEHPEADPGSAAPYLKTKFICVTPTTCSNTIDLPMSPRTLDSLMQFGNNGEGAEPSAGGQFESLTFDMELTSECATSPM
Chain of STAT3 protein (Mus musculus, UniProt P42227) (P42227 whole entry): as the sequence (P40763 whole entry) above, with E760D counted along it

As to `NC(=O)CC[C@H](NC(=O)[C@@H]1CC[C@@H]2CCN(C(=O)CCCCCC#Cc3cccc4c3CN(C3CCC(=O)NC3=O)C4=O)C[C@H](NC(=O)c3cc4cc(OP(=O)(O)O)ccc4[nH]3)C(=O)N21)C(=O)NC(c1ccccc1)c1ccccc1` (stereo partly drawn) [Compound 32, 2-(((5S,8S,10aR)-8-(((S)-5-Amino-1-(benzhydrylamino)-1,5-dioxopentan-2-yl)carbamoyl)-3-(8-(2-(2,6-dioxopiperidin-3-yl)-1-oxoisoindolin-4-yl)oct-7-ynoyl)-6-oxodecahydropyrrolo-[1,2-a][1,5]diazocin-5-yl)carbamoyl)-1H-indol-5-yl Dihydrogen Phosphate], the “degradation of total STAT3 and pSTAT3^Y705 proteins” value on STAT3 protein [1] was “fail to degrade”. Further, the “activity in inhibition of cell growth” value with Molm-16 cell line is “very weak activity”.
For the compound `CNC(=O)[C@H](CCC(N)=O)NC(=O)[C@@H]1CC[C@@H]2CCN(C(=O)CCCCCC#Cc3cccc4c3CN(C3CCC(=O)NC3=O)C4=O)C[C@H](NC(=O)c3cc4cc(C(F)(F)P(=O)(O)O)ccc4[nH]3)C(=O)N21` (stereo partly drawn) [Compound 31, ((2-(((5S,8S,10aR)-8-(((S)-5-Amino-1-(methylamino)-1,5-dioxopentan-2-yl)carbamoyl)-3-(8-(2-(2,6-dioxopiperidin-3-yl)-1-oxoisoindolin-4-yl)oct-7-ynoyl)-6-oxodecahydropyrrolo-[1,2-a][1,5]diazocin-5-yl)carbamoyl)-1H-indol-5-yl)difluoromethyl)phosphonic Acid], the “times less potent than SD-36 in STAT3 degradation” value is 10 times and > 10 times on STAT3 protein [1]; 30 times at STAT3 protein [2].
In the case of `CC(=O)N1CC[C@H]2CC[C@@H](C(=O)N[C@@H](CCC(N)=O)C(=O)NC(c3ccccc3)c3ccccc3)N2C(=O)[C@@H](NC(=O)c2cc3cc(OP(=O)(O)O)ccc3[nH]2)C1` [Compound 9, 2-(((5S,8S,10aR)-3-Acetyl-8-(((S)-5-amino-1-(benzhydrylamino)-1,5-dioxopentan-2-yl)carbamoyl)-6-oxodecahydropyrrolo[1,2-a][1,5]diazocin-5-yl)carbamoyl)-1H-indol-5-yl Dihydrogen Phosphate], the “times less potent than SI-109 in binding to STAT3” value in assay [3] is on record as 2 times.
On to `NC(=O)CC[C@H](NC(=O)[C@@H]1CC[C@@H]2CCN(C(=O)NCCCCC#Cc3cccc4c3CN(C3CCC(=O)NC3=O)C4=O)C[C@H](NC(=O)c3cc4cc(C(F)(F)P(=O)(O)O)ccc4[nH]3)C(=O)N21)C(=O)NC(c1ccccc1)c1ccccc1` (stereo partly drawn) [Compound 19, ((2-(((5S,8S,10aR)-8-(((S)-5-Amino-1-(benzhydrylamino)-1,5-dioxopentan-2-yl)carbamoyl)-3-((6-(2-(2,6-dioxopiperidin-3-yl)-1-oxoisoindolin-4-yl)hex-5-yn-1-yl)carbamoyl)-6-oxodecahydropyrrolo[1,2-a][1,5]diazocin-5-yl)carbamoyl)-1H-indol-5-yl)difluoromethyl)phosphonic Acid], for which, on STAT3 protein [4], the “persistence of STAT3 reduction in spleen” value was “more than 48 h” and the “reducing STAT3 protein in native mouse spleen tissue” value is given as “very effective”.
Take `NC(=O)CC[C@H](NC(=O)[C@@H]1CC[C@@H]2CCN(CCCCCCC#Cc3cccc4c3CN(C3CCC(=O)NC3=O)C4=O)C[C@H](NC(=O)c3cc4cc(C(F)(F)P(=O)(O)O)ccc4[nH]3)C(=O)N21)C(=O)NC(c1ccccc1)c1ccccc1` (stereo partly drawn) [Compound 17, ((2-(((5S,8S,10aR)-8-(((S)-5-Amino-1-(benzhydrylamino)-1,5-dioxopentan-2-yl)carbamoyl)-3-(8-(2-(2,6-dioxopiperidin-3-yl)-1-oxoisoindolin-4-yl)oct-7-yn-1-yl)-6-oxodecahydropyrrolo[1,2-a][1,5]diazocin-5-yl)carbamoyl)-1H-indol-5-yl)difluoromethyl)phosphonic Acid]: the results for the “times less potent than SD-36 in STAT3 degradation” value at STAT3 protein [1] and on STAT3 protein [2] were more than 10 times and 30 times, respectively.
For `CC(=O)N1CC[C@H]2CC[C@@H](C(=O)N[C@@H](CCC(N)=O)C(=O)NC(c3ccccc3)c3ccccc3)N2C(=O)[C@@H](NC(=O)c2cc3cc(CP(=O)(O)O)ccc3[nH]2)C1` [Compound 10, ((2-(((5S,8S,10aR)-3-Acetyl-8-(((S)-5-amino-1-(benzhydrylamino)-1,5-dioxopentan-2-yl)carbamoyl)-6-oxodecahydropyrrolo[1,2-a][1,5]diazocin-5-yl)carbamoyl)-1 H-indol-5-yl)methyl)phosphonic Acid], the “times less potent than SI-109 in binding to STAT3” value in assay [3] came to 14 times.
Same read-out and setting: the result for `CC(=O)N1CC[C@H]2CC[C@@H](C(=O)N[C@@H](CCC(N)=O)C(=O)NC(c3ccccc3)c3ccccc3)N2C(=O)[C@@H](NC(=O)/C=C(\C)c2ccc(C(F)(F)P(=O)(O)O)cc2)C1` [Compound 11, ((4-((E)-4-(((5S,8S,10aR)-3-Acetyl-8-(((S)-5-amino-1-(benzhydrylamino)-1,5-dioxopentan-2-yl)carbamoyl)-6-oxodecahydropyrrolo[1,2-a][1,5]diazocin-5-yl)amino)-4-oxobut-2-en-2-yl)phenyl)difluoromethyl)phosphonic Acid] reads more than 10 times.
Turning to `NC(=O)CC[C@H](NC(=O)[C@@H]1CC[C@@H]2CCCC[C@H](NC(=O)c3cc4cc(C(F)(F)P(=O)(O)O)ccc4[nH]3)C(=O)N21)C(=O)NCc1ccccc1` [Compound 4, (2-((3S,6S)-3-((S)-5-Amino-1-(benzylamino)-1,5-dioxopentan-2-ylcarbamoyl)-5-oxodecahydropyrrolo[1,2-a]azocin-6-ylcarbamoyl)-1H-indol-5-yl)difluoromethylphosphonic Acid], the “times more potent than 3 in binding to STAT3” value in assay [3] (ratio of Ki vs compound 3) is given as more than 100 times.
Consider `NC(=O)CC[C@H](NC(=O)[C@@H]1CC[C@@H]2CCN(C(=O)CCCCCC#Cc3cccc4c3C(=O)N(C3CCC(=O)NC3=O)C4=O)C[C@H](NC(=O)c3cc4cc(C(F)(F)P(=O)(O)O)ccc4[nH]3)C(=O)N21)C(=O)NC(c1ccccc1)c1ccccc1` (stereo partly drawn) [Compound 27, ((2-(((5S,8S,10aR)-8-(((S)-5-Amino-1-(benzhydrylamino)-1,5-dioxopentan-2-yl)carbamoyl)-3-(8-(2-(2,6-dioxopiperidin-3-yl)-1,3-dioxoisoindolin-4-yl)oct-7-ynoyl)-6-oxodecahydropyrrolo[1,2-a][1,5]diazocin-5-yl)carbamoyl)-1H-indol-5-yl)difluoromethyl)phosphonic Acid], for which the “times less potent than SD-36 in STAT3 degradation” value on STAT3 protein [1] is reported as more than 50 times. In addition, the “reducing the levels of STAT3 and pSTAT3^Y705 proteins” value at STAT3 protein [2] was “ineffective”.
Take `NC(=O)CC[C@H](NC(=O)[C@@H]1CC[C@@H]2CCCC[C@H](NC(=O)c3cc4cc(CP(=O)(O)O)ccc4[nH]3)C(=O)N21)C(=O)NCc1ccccc1` [Compound 3, (2-((3S,6S)-3-((S)-5-Amino-1-(benzylamino)-1,5-dioxopentan-2-ylcarbamoyl)-5-oxodecahydropyrrolo[1,2-a]azocin-6-ylcarbamoyl)-1H-indol-5-yl)methylphosphonic Acid]: the “times weaker than 2 in binding to STAT3” value in assay [3] (ratio of Ki vs compound 2) is 30 times.
In the case of `NC(=O)CC[C@H](NC(=O)[C@@H]1CC[C@@H]2CCN(C(=O)CCCCCC#Cc3cccc4c3CN(C3CCC(=O)NC3=O)C4=O)C[C@H](NC(=O)c3cc4cc(CP(=O)(O)O)ccc4[nH]3)C(=O)N21)C(=O)NC(c1ccccc1)c1ccccc1` (stereo partly drawn) [Compound 33, ((2-(((5S,8S,10aR)-8-(((S)-5-Amino-1-(benzhydrylamino)-1,5-dioxopentan-2-yl)carbamoyl)-3-(8-(2-(2,6-dioxopiperidin-3-yl)-1-oxoisoindolin-4-yl)oct-7-ynoyl)-6-oxodecahydropyrrolo-[1,2-a][1,5]diazocin-5-yl)carbamoyl)-1H-indol-5-yl)methyl)-phosphonic Acid], the “degradation of total STAT3 and pSTAT3^Y705 proteins” value on STAT3 protein [1] is “fail to degrade”. Moreover, in the assay on Molm-16 cell line, the “activity in inhibition of cell growth” value is listed as “very weak activity”.
As to `NC(=O)CC[C@H](NC(=O)[C@@H]1CC[C@@H]2CCN(C(=O)CCCCCC#Cc3cccc4c3CN(C3CCC(=O)NC3=O)C4=O)C[C@H](NC(=O)c3cc4cc(C(F)(F)P(=O)(O)O)ccc4[nH]3)C(=O)N21)C(=O)NCc1ccccc1` (stereo partly drawn) [Compound 30, ((2-(((5S,8S,10aR)-8-(((S)-5-Amino-1-(benzylamino)-1,5-dioxopentan-2-yl)carbamoyl)-3-(8-(2-(2,6-dioxopiperidin-3-yl)-1-oxoisoindolin-4-yl)oct-7-ynoyl)-6-oxodecahydropyrrolo-[1,2-a][1,5]diazocin-5-yl)carbamoyl) −1H-indol-5-yl)difluoromethyl)phosphonic Acid], the “times less potent than SD-36 in STAT3 degradation” value was 4 times on STAT3 protein [1] and 2 times on STAT3 protein [2].
Take `C/C(=C\C(=O)N[C@H]1CN(C(=O)CCCCCC#Cc2cccc3c2CN(C2CCC(=O)NC2=O)C3=O)CC[C@H]2CC[C@@H](C(=O)N[C@@H](CCC(N)=O)C(=O)NC(c3ccccc3)c3ccccc3)N2C1=O)c1ccc(C(F)(F)P(=O)(O)O)cc1` (stereo partly drawn) [Compound 34, ((4-((E)-4-(((5S,8S,10aR)-8-(((S)-5-Amino-1-(benzhydrylamino)-1,5-dioxopentan-2-yl)carbamoyl)-3-(8-(2-(2,6-dioxopiperidin-3-yl)-1-oxoisoindolin-4-yl)oct-7-ynoyl)-6-oxodecahydropyrrolo[1,2-a][1,5]diazocin-5-yl)amino)-4-oxobut-2-en-2-yl)phenyl)difluoromethyl)phosphonic Acid]: the “times less potent than SD-36 in STAT3 degradation” value on STAT3 protein [1] was more than 70 times. For the same compound, the “effect on the levels of STAT3 and pSTAT3^Y705” value at STAT3 protein [2] (SU-DHL-1, concentrations up to 10 μM) is given as “fails to degrade”. Besides, the “reducing the levels of STAT3 and pSTAT3^Y705 proteins” value at STAT3 protein [2] is “ineffective”.
